In ChEMBL document CHEMBL1914320, “C4-alkylthiols with activity against Moraxella catarrhalis and Mycobacterium tuberculosis” (Bioorg Med Chem, 2011):
Calls of active or inactive are those of the source. No cut-off for these calls is given here.

How the values were obtained:
Escherichia coli [1] = experiment: Antibacterial activity against non-beta-lactamase producing Escherichia coli ATCC 25922 at 10 ug/disc after overnight incubation by disc diffusion assay; assay type: functional, organism-based
How it was run: (§1)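 Isolates were held at −80 °C. Five colonies were suspended in Mueller-Hinton broth to a 0.5 McFarland density and swabbed onto MH agar. Discs carried 10 μg compound, applied in methanol and dried at room temperature. Plates were incubated overnight at 37 °C, and the zone of inhibition was measured in mm from the disc edge. Controls were methanol-only and penicillin discs. Run blinded, in triplicate.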

Pseudomonas aeruginosa [2] = experiment: Antibacterial activity against non-beta-lactamase producing Pseudomonas aeruginosa ATCC 27853 at 10 ug/disc after overnight incubation by disc diffusion assay; assay type: functional, organism-based; how it was run: as §1
Staphylococcus aureus [3] = experiment: Antibacterial activity against non-beta-lactamase producing Staphylococcus aureus ATCC 25923 at 10 ug/disc after overnight incubation by disc diffusion assay; assay type: functional, organism-based; how it was run: as §1
Enterococcus faecalis [4] = experiment: Antibacterial activity against non-beta-lactamase producing Enterococcus faecalis ATCC 29212 at 10 ug/disc after overnight incubation by disc diffusion assay; assay type: functional, organism-based; how it was run: as §1
Escherichia coli [5] = experiment: Antibacterial activity against non-beta-lactamase producing Escherichia coli ATCC 25922 after 48 hrs by microdilution broth method; assay type: functional, organism-based
How it was run: (§2)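 Broth microdilution followed CLSI guidelines. Compound was dissolved in 95% ethanol, diluted at least 10-fold into Mueller-Hinton broth, then serially two-fold diluted from 500 to 15.6 μg/mL. Actively growing culture was added at 5 × 10^5 cells/mL. Plates ran 48 h at 37 °C, scored for visible growth at 24 and 48 h. MIC was the lowest concentration without growth. For MBC, 10 μL from each clear well was plated on MH agar. Controls were ethanol and penicillin. Triplicate.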

Pseudomonas aeruginosa [6] = experiment: Antibacterial activity against non-beta-lactamase producing Pseudomonas aeruginosa ATCC 27853 after 48 hrs by microdilution broth method; assay type: functional, organism-based; how it was run: as §2
Staphylococcus aureus [7] = experiment: Antibacterial activity against non-beta-lactamase producing Staphylococcus aureus ATCC 25923 after 48 hrs by microdilution broth method; assay type: functional, organism-based; how it was run: as §2
Enterococcus faecalis [8] = experiment: Antibacterial activity against non-beta-lactamase producing Enterococcus faecalis ATCC 29212 after 48 hrs by microdilution broth method; assay type: functional, organism-based; how it was run: as §2
[9] = Chemical stability of the compound assessed as compound degradation after 48 hrs by NMR analysis; assay type: physicochemical; conditions: for degraded at 48 h: read-out: Drug metabolism
Moraxella catarrhalis [10] = experiment: Antibacterial activity against beta-lactamase producing Moraxella catarrhalis isolate 1 at 10 ug/disc after overnight incubation by disc diffusion assay; assay type: functional; how it was run: as §1
Moraxella catarrhalis [11] = experiment: Antibacterial activity against beta-lactamase producing Moraxella catarrhalis isolate 2 at 10 ug/disc after overnight incubation by disc diffusion assay; assay type: functional; conditions: read-out: IZ; how it was run: as §1
Moraxella catarrhalis [12] = experiment: Antibacterial activity against beta-lactamase producing Moraxella catarrhalis isolate 3 at 10 ug/disc after overnight incubation by disc diffusion assay; assay type: functional; how it was run: as §1
Moraxella catarrhalis [13] = experiment: Antibacterial activity against beta-lactamase producing Moraxella catarrhalis isolate 4 at 10 ug/disc after overnight incubation by disc diffusion assay; assay type: functional; how it was run: as §1
Moraxella catarrhalis [14] = experiment: Antibacterial activity against beta-lactamase producing Moraxella catarrhalis isolate 5 at 10 ug/disc after overnight incubation by disc diffusion assay; assay type: functional; conditions: read-out: IZ; how it was run: as §1

Structure (SMILES)	Activity (Escherichia coli [1])	Activity (Pseudomonas aeruginosa [2])	Activity (Staphylococcus aureus [3])	Activity (Enterococcus faecalis [4])	Activity (Escherichia coli [5])	Activity (Pseudomonas aeruginosa [6])	Activity (Staphylococcus aureus [7])	Activity (Enterococcus faecalis [8])	degraded at 48 h [9] [%]	inhibition zone (IZ) (Moraxella catarrhalis [10])	zone of inhibition at 10 µg/disc (Moraxella catarrhalis [11]) [mm]	inhibition zone (IZ) (Moraxella catarrhalis [12])	inhibition zone (IZ) (Moraxella catarrhalis [13])	zone of inhibition at 10 µg/disc (Moraxella catarrhalis [14]) [mm]	Percent compound degraded ([9]; 48 h) [%]
CCOC(=O)C/N=C\C(CC)(CC)SSC(C=O)(CC)CC	inactive	inactive	inactive	inactive	inactive	inactive	inactive	inactive	10						
CCC(C=O)(CC)SSC(/C=N\CC(=O)OC)(CC)CC	inactive	inactive	inactive	inactive	inactive	inactive	inactive	inactive	10						
CCOC(=O)C/N=C\C(CC)(CC)SSC(/C=N/CC(=O)OCC)(CC)CC	inactive	inactive	inactive	inactive	inactive	inactive	inactive	inactive	10						
CCOC(=O)C/N=C\C(S)(CC)CC	inactive	inactive	inactive	inactive	inactive	inactive	inactive	inactive		inactive	2	inactive	inactive	11	10
